Calls of active or inactive are those of the source. The rule behind the calls is not given here.
Experiments:
Assay type in all cases: functional, cell-based
GH3 [1] = assay: Area under DAF2 monitored nitrite production in GH3 cells-incubation period curve
AEC = assay: Increase in DAF2 monitored NO production in BAEC at 10 mM after 30 mins; details: Bos taurus
How it was run: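 Bovine aortic endothelial cells grown in DMEM/10% FBS, exposed to 10 mM compound in normal Krebs solution (pH 7.4) for 30 min at 37 °C. Then loaded with 10 µM DAF-2DA for 30 min, fixed with 4% paraformaldehyde for 5 min, and imaged by fluorescence microscopy (ex/em 495/515 nm). Output is % of Krebs-only control fluorescence.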

GH3 [2] = assay: Increase in DAF2 monitored nitrite production in GH3 cells at 30 mins
GH3 [3] = assay: Increase in DAF2 monitored NO production in GH3 cells at 30 mins
How it was run: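 GH3 cells in F10 with 10% FBS and 15% horse serum, treated 30 min at 37 °C with 3, 10 or 30 mM compound in normal Krebs (pH 7.4). Loaded with 10 µM DAF-2DA for 30 min, fixed in 4% paraformaldehyde, and fluorescence read by densitometry at 495/515 nm. Reported as % of Krebs-only control; mean ± S.E. of three values from three sessions.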

| Compound | AUC (GH3 [1]) [ng·h/mL] | Activity (AEC) | Activity (GH3 [2]) | Activity (GH3 [3]) |
| --- | --- | --- | --- | --- |
| N=C(N)NCCC[C@@H](N)C(=O)O | 2470 | Active | – | – |
| NC(N)=NCCC[C@H](N)C(=O)OC[C@H]1O[C@H](O)[C@H](O)[C@@H](O)[C@H]1O | – | Active | Active | Active |
| NC(N)=NCCC[C@@H](N)C(=O)OC[C@H]1O[C@H](O)[C@H](O)[C@@H](O)[C@H]1O | 7500 | Active | – | – |
| N=C(N)NCCC[C@H](N)C(=O)O | 1390 | Active | – | – |
